Laboratory results: ChEMBL document CHEMBL2086286, “Synthesis, antitumor, cytotoxic and antioxidant evaluation of some new pyrazolotriazines attached to antipyrine moiety” (Eur J Med Chem, 2012)
Values after ≈ are worked out from the molar mass of the structure shown. Values joined by “and” are separate entries in the source; they are usually repeats but may differ in a detail not shown here. Equal values may be shown once. Active and inactive are the calls of the source. No cut-off for these calls is given here.

Key:
[1] = Antioxidant activity assessed as ABTS free radical scavenging activity at 1 mg/mL by spectroscopic analysis; assay type: functional
How it was run: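 ABTS radical cation generated by reacting ABTS with MnO2 (25 mg/mL) in phosphate buffer pH 7, then centrifuged and filtered. Absorbance read at 734 nm before and after adding test sample (1 mg/mL in MeOH/buffer 1:1). % inhibition = [A(control) − A(test)]/A(control) × 100. Ascorbic acid (2 mM) as positive control; solvent blank without ABTS.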

[2] = Cytotoxicity against mouse EAC after 2 hrs by trypan blue staining based hemocytometer analysis; assay type: functional, Ehrlich; conditions: for IC50: ehrlich
How it was run: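 Ehrlich ascites cells aspirated aseptically from the peritoneal cavity of a donor animal. Held in RPMI with 10% FBS at 37 °C, 5% CO2 for 2 h with compound at 25, 50 and 100 µg, final DMSO 0.1%. Dead cells counted by trypan blue staining on a hemocytometer; DMSO-only control viability exceeded 95%. 5-Fluorouracil as reference.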

MCF7 = experiment: Cytotoxicity against human MCF7 cells after 96 hrs by MTT assay; assay type: functional, cell-based; conditions: MCF7, 96 h
Vero = experiment: Cytotoxicity against African green monkey Vero cells after 96 hrs by MTT assay; assay type: cell-based; conditions: Chlorocebus sabaeus
WI-38 = experiment: Cytotoxicity against human WI38 cells after 96 hrs by MTT assay; assay type: functional, cell-based; conditions: WI-38, 96 h
HepG2 = experiment: Cytotoxicity against human HepG2 cells after 96 hrs by MTT assay; assay type: functional, cell-based; conditions: HepG2, 96 h
Nucleic Acid = experiment: Protective activity against bleomycin-iron complex-induced DNA damage at 0.1 mg/ml after 1 hr; assay type: nucleic-acid assay
How it was run: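 Final reaction mixture: DNA 0.2 mg/mL, bleomycin 0.05 mg/mL, FeCl3 0.025 mM, MgCl2 5 mM, KH2PO4/KOH pH 7.0 30 mM, and test sample 0.1 mg/mL (in MeOH) or ascorbic acid 0.24 mM. Incubated 1 h at 37 °C, stopped with EDTA. DNA damage measured by adding 1% TBA and 25% HCl, heating 15 min at 80 °C, then reading absorbance.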

Structure (SMILES) | inhibition [1] | ED25 [2] | ED100 [2] | IC50 [2] | IC50 (MCF7) | IC50 (Vero) | IC50 (WI-38) | IC50 (HepG2) | Activity (Nucleic Acid) | ED50 [2]
CC(=N)c1nnc2c(/N=N/c3c(C)n(C)n(-c4ccccc4)c3=O)c(C)nn2c1N | 24.4% | 14.38 µg | 70.1 µg | 95.5 µg and 55 µg | 152 mg/L (≈ 375 µM) | 164 mg/L (≈ 406 µM) | 175 mg/L (≈ 433 µM) | 139 mg/L (≈ 343 µM) | – | –
CCOC(=O)c1nnc2c(/N=N/c3c(C)n(C)n(-c4ccccc4)c3=O)c(C)nn2c1N | 17.6% | 28.02 µg | 65.3 µg | 94 µg and 47 µg | 420 mg/L (≈ 965 µM) | 284 mg/L (≈ 653 µM) | 367 mg/L (≈ 843 µM) | 268 mg/L (≈ 616 µM) | – | –
Cc1[nH]nc(N/N=C(\SC#N)C(=O)c2ccccc2)c1/N=N/c1c(C)n(C)n(-c2ccccc2)c1=O | 17.6% | 26.92 µg | 65.2 µg | 94.3 µg and 48.1 µg | 101 mg/L (≈ 202 µM) | 96.8 mg/L (≈ 194 µM) | 92.8 mg/L (≈ 186 µM) | 95.3 mg/L (≈ 191 µM) | Active | –
CC(=O)C(=NNc1n[nH]c(C)c1/N=N/c1c(C)n(C)n(-c2ccccc2)c1=O)C(C)=O | 25.8% | 15.59 µg | 70 µg | 95 µg and 54.1 µg | 214 mg/L (≈ 507 µM) | 199 mg/L (≈ 472 µM) | 189 mg/L (≈ 446 µM) | 174 mg/L (≈ 412 µM) | – | –
Cc1[nH]nc(NN=C2C(=O)CCCC2=O)c1/N=N/c1c(C)n(C)n(-c2ccccc2)c1=O | 40% | 0.88 µg | 80 µg | 98.8 µg and 63.3 µg | 29.9 mg/L (≈ 68.8 µM) | 24.8 mg/L (≈ 57.1 µM) | 19.8 mg/L (≈ 45.6 µM) | 16.2 mg/L (≈ 37.3 µM) | Active | –
Cc1[nH]nc(N)c1/N=N/c1c(C)n(C)n(-c2ccccc2)c1=O | 28.4% | 1.71 µg | 79.3 µg | 97 µg and 58 µg | 84.7 mg/L (≈ 272 µM) | 80.3 mg/L (≈ 258 µM) | 73.1 mg/L (≈ 235 µM) | 79.1 mg/L (≈ 254 µM) | – | –
Cc1[nH]nc(NN=C(C#N)C#N)c1/N=N/c1c(C)n(C)n(-c2ccccc2)c1=O | 17.2% | 27.85 µg | 64 µg | 94.3 µg | 221 mg/L (≈ 570 µM) | 209 mg/L (≈ 537 µM) | 197 mg/L (≈ 508 µM) | 183 mg/L (≈ 470 µM) | – | –
Cc1nn2c(nnc3c(N)c(C#N)c(N)nc32)c1/N=N/c1c(C)n(C)n(-c2ccccc2)c1=O | 8.28% | 62.53 µg | 40.6 µg | – | 419 mg/L (≈ 922 µM) | 220 mg/L (≈ 485 µM) | 303 mg/L (≈ 667 µM) | 203 mg/L (≈ 448 µM) | – | –
Cc1[nH]nc(-n2nc(C(=O)c3ccccc3)sc2=N)c1/N=N/c1c(C)n(C)n(-c2ccccc2)c1=O | 15.7% | 39.36 µg | 60.5 µg | 90.7 µg | 210 mg/L (≈ 420 µM) | 210 mg/L (≈ 421 µM) | 171 mg/L (≈ 343 µM) | 186 mg/L (≈ 373 µM) | – | –
O=c1[nH]cc(F)c(=O)[nH]1 [FLUOROURACIL] | – | 32.26 µg | 68 µg | 97.3 µg | 2.5 mg/L (≈ 19.2 µM) | 6.4 mg/L (≈ 49.2 µM) | 4 mg/L (≈ 30.8 µM) | 9.1 mg/L (≈ 70 µM) | – | 38.6 µg
Cc1[nH]nc(N/N=C(/C#N)C(N)=C(C#N)C#N)c1/N=N/c1c(C)n(C)n(-c2ccccc2)c1=O | 9.86% | 64.48 µg | 38 µg | – | 192 mg/L (≈ 422 µM) | 212 mg/L (≈ 467 µM) | 176 mg/L (≈ 387 µM) | 148 mg/L (≈ 325 µM) | – | –
